# Test results: ChEMBL document CHEMBL3734720, “Synthesis of thiophene-thiosemicarbazone derivatives and evaluation of their in vitro and in vivo antitumor activities” (Eur J Med Chem, 2015)
# How the values were obtained:
# [1] = Antitumor activity against mouse EAT implanted in Balb/C mouse assessed as change in paw volume at 40 mg/kg, po administered on day 3 post tumor inoculation measured on day 3 by plethysmometer analysis (reference value: 40.2 +/- 7.0%); type: functional
# [2] = Antitumor activity against mouse EAT implanted in Balb/C mouse assessed as change in paw volume at 40 mg/kg, po administered on day 3 post tumor inoculation measured on day 6 by plethysmometer analysis (reference value: 86.1 +/- 5.7%); type: functional
# [3] = Antitumor activity against mouse EAT implanted in Balb/C mouse assessed as change in paw volume at 40 mg/kg, po administered on day 3 post tumor inoculation measured on day 9 by plethysmometer analysis (reference value: 95.5 +/- 5.2%); type: functional
# [4] = Antitumor activity against mouse EAT implanted in Balb/C mouse assessed as change in paw volume at 40 mg/kg, po administered on day 3 post tumor inoculation measured on day 12 by plethysmometer analysis (reference value: 125.5 +/- 7.5%); type: functional
# [5] = Antitumor activity against mouse EAT implanted in Balb/C mouse assessed as change in paw volume at 40 mg/kg, po administered on day 3 post tumor inoculation measured on day 15 by plethysmometer analysis (reference value: 166.5 +/- 6.0%); type: functional
# [6] = test system: K562; assay: Antiproliferative activity against human K562 cells assessed as growth inhibition after 48 hrs by SRB assay; type: functional; conditions: K562, 48 h
# How it was run: (§1)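 Cells exposed 48 h at 37 °C, 5% CO2 to 0.25, 2.5, 25 and 250 µg/mL in DMSO/RPMI (final DMSO 0.1%); doxorubicin standard at 0.025–25 µg/mL. Plates fixed with 50% TCA before (T0) and after treatment; protein content read by sulforhodamine B at 540 nm. GI50 (µM) from nonlinear regression of concentration–response curves; triplicate.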
# [7] = Antiproliferative activity against human HaCaT cells assessed as growth inhibition after 48 hrs by SRB assay; type: cell-based; how it was run: as §1
# [8] = test system: U-251; assay: Antiproliferative activity against human U251 cells assessed as growth inhibition after 48 hrs by SRB assay; type: functional; conditions: U-251, 48 h; how it was run: as §1
# [9] = Antiproliferative activity against human UACC62 cells assessed as growth inhibition after 48 hrs by SRB assay; type: functional; conditions: UACC-62, 48 h; how it was run: as §1
# [10] = test system: MCF7; assay: Antiproliferative activity against human MCF7 cells assessed as growth inhibition after 48 hrs by SRB assay; type: functional; conditions: MCF7, 48 h; how it was run: as §1
# [11] = Antiproliferative activity against human NCI-ADR-RES cells assessed as growth inhibition after 48 hrs by SRB assay; type: functional; how it was run: as §1
# [12] = test system: 786-0; assay: Antiproliferative activity against human 786-0 cells assessed as growth inhibition after 48 hrs by SRB assay; type: functional; conditions: 786-0, 48 h; how it was run: as §1
# [13] = test system: NCI-H460; assay: Antiproliferative activity against human NCI-H460 cells assessed as growth inhibition after 48 hrs by SRB assay; type: functional; conditions: NCI-H460, 48 h; how it was run: as §1
# [14] = Antiproliferative activity against human PC3 cells assessed as growth inhibition after 48 hrs by SRB assay; type: functional; conditions: PC-3, 48 h; how it was run: as §1
# [15] = test system: HT-29; assay: Antiproliferative activity against human HT-29 cells assessed as growth inhibition after 48 hrs by SRB assay; type: functional; conditions: HT-29, 48 h; how it was run: as §1
# [16] = Antitumor activity against mouse EAT implanted in Balb/C mouse assessed as change in paw volume at 3 mg/kg, ip administered on day 3 post tumor inoculation measured on day 3 by plethysmometer analysis (reference value: 40.2 +/- 7.0%); type: functional
# [17] = Antitumor activity against mouse EAT implanted in Balb/C mouse assessed as change in paw volume at 3 mg/kg, ip administered on day 3 post tumor inoculation measured on day 6 by plethysmometer analysis (reference value: 86.1 +/- 5.7%); type: functional
# [18] = Antitumor activity against mouse EAT implanted in Balb/C mouse assessed as change in paw volume at 3 mg/kg, ip administered on day 3 post tumor inoculation measured on day 9 by plethysmometer analysis (reference value: 95.5 +/- 5.2%); type: functional
# [19] = Antitumor activity against mouse EAT implanted in Balb/C mouse assessed as change in paw volume at 3 mg/kg, ip administered on day 3 post tumor inoculation measured on day 12 by plethysmometer analysis (reference value: 125.5 +/- 7.5%); type: functional
# [20] = Antitumor activity against mouse EAT implanted in Balb/C mouse assessed as change in paw volume at 3 mg/kg, ip administered on day 3 post tumor inoculation measured on day 15 by plethysmometer analysis (reference value: 166.5 +/- 6.0%); type: functional
# [21] = test system: 786-0; assay: Cell cycle arrest in human 786-0 cells assessed as accumulation at Sub G1 phase at 1.25 nM after 24 hrs by propidium iodide based flow cytometric analysis (reference value: 3.0 +/- 0.7%); type: functional
# [22] = test system: 786-0; assay: Cell cycle arrest in human 786-0 cells assessed as reduction in G1 phase at 1.25 nM after 24 hrs by propidium iodide based flow cytometric analysis (reference value: 46.7 +/- 0.8%); type: functional; design: scale not given: the % may be the effect or the level left
# [23] = test system: 786-0; assay: Cell cycle arrest in human 786-0 cells assessed as accumulation at S phase at 1.25 nM after 24 hrs by propidium iodide based flow cytometric analysis (reference value: 14.6 +/- 1.3%); type: functional
# [24] = test system: 786-0; assay: Cell cycle arrest in human 786-0 cells assessed as accumulation at G2/M phase at 1.25 nM after 24 hrs by propidium iodide based flow cytometric analysis (reference value: 35.7 +/- 0.9%); type: functional
structure (smiles),measurement,setting,value
CN1C(C(=O)Nc2ccccn2)=C(O)c2ccccc2S1(=O)=O [PIROXICAM],Activity,[1],42.2%
same,Activity,[2],57.2%
same,Activity,[3],52.3%
same,Activity,[4],34.9%
same,Activity,[5],47.3%
CCc1ccc(NC(=S)N/N=C/c2cccs2)cc1,GI50,[6],1.6 µM
same,GI50 at 48 h,[7],17.6 µM
same,GI50,[8],> 100 µM
same,GI50,[9],> 100 µM
same,GI50,[10],> 100 µM
same,GI50,[11],> 100 µM
same,GI50,[12],82.6 µM
same,GI50,[13],> 100 µM
same,GI50,[14],> 100 µM
same,GI50,[15],> 100 µM
S=C(N/N=C/c1cccs1)Nc1ccc(Cl)cc1,GI50,[6],2 µM
same,GI50 at 48 h,[7],14.7 µM
same,GI50,[8],8.3 µM
same,GI50,[9],15.8 µM
same,GI50,[10],> 100 µM
same,GI50,[11],2.8 µM
same,GI50,[12],7.4 µM
same,GI50,[13],> 100 µM
same,GI50,[14],> 100 µM
same,GI50,[15],> 100 µM
COc1ccc(NC(=S)N/N=C/c2cccs2)cc1,GI50,[6],1.7 µM
same,GI50 at 48 h,[7],> 100 µM
same,GI50,[8],> 100 µM
same,GI50,[9],> 100 µM
same,GI50,[10],> 100 µM
same,GI50,[11],> 100 µM
same,GI50,[12],> 100 µM
same,GI50,[13],> 100 µM
same,GI50,[14],> 100 µM
same,GI50,[15],> 100 µM
Cc1ccc(NC(=S)N/N=C/c2cccs2)cc1,GI50,[6],< 0.9 µM
same,GI50 at 48 h,[7],17.6 µM
same,GI50,[8],12.6 µM
same,GI50,[9],16.8 µM
same,GI50,[10],38.6 µM
same,GI50,[11],4.8 µM
same,GI50,[12],19.5 µM
same,GI50,[13],80.6 µM
same,GI50,[14],29.7 µM
same,GI50,[15],> 100 µM
S=C(NCCc1ccccc1)N/N=C/c1cccs1,GI50,[6],> 100 µM
same,GI50 at 48 h,[7],> 100 µM
same,GI50,[8],> 100 µM
same,GI50,[9],> 100 µM
same,GI50,[10],> 100 µM
same,GI50,[11],> 100 µM
same,GI50,[12],> 100 µM
same,GI50,[13],> 100 µM
same,GI50,[14],> 100 µM
same,GI50,[15],> 100 µM
S=C(N/N=C/c1cccs1)Nc1cccc2ccccc12,GI50,[6],1.8 µM
same,GI50 at 48 h,[7],82.4 µM
same,GI50,[8],12.7 µM
same,GI50,[9],> 100 µM
same,GI50,[10],> 100 µM
same,GI50,[11],6.6 µM
same,GI50,[12],15.2 µM
same,GI50,[13],> 100 µM
same,GI50,[14],> 100 µM
same,GI50,[15],> 100 µM
S=C(N/N=C/c1cccs1)Nc1cccnc1,GI50,[6],16.4 µM
same,GI50 at 48 h,[7],45.4 µM
same,GI50,[8],26 µM
same,GI50,[9],> 100 µM
same,GI50,[10],> 100 µM
same,GI50,[11],> 100 µM
same,GI50,[12],5.6 µM
same,GI50,[13],45.9 µM
same,GI50,[14],> 100 µM
same,GI50,[15],> 100 µM
COc1cccc2c1C(=O)c1c(O)c3c(c(O)c1C2=O)C[C@@](O)(C(=O)CO)C[C@@H]3O[C@H]1C[C@H](N)[C@H](O)[C@H](C)O1 [DOXORUBICIN],GI50,[6],< 0.046 µM
same,GI50 at 48 h,[7],< 0.046 µM
same,Activity,[16],43.7%
same,Activity,[17],55.6%
same,Activity,[18],69.8%
same,Activity,[19],39.6%
same,Activity,[20],97.9%
same,GI50,[8],< 0.046 µM
same,GI50,[9],0.05 µM
same,GI50,[10],< 0.046 µM
same,GI50,[11],0.21 µM
same,GI50,[12],< 0.046 µM
same,GI50,[13],< 0.046 µM
same,GI50,[14],0.13 µM
same,GI50,[15],0.3 µM
COc1cc2c(c(OC)c1OC)-c1ccc(OC)c(=O)cc1[C@@H](NC(C)=O)CC2 [COLCHICINE],Activity,[21],8.9%
same,Activity,[22],21.5%
same,Activity,[23],12.6%
same,Activity,[24],57.5%
S=C(N/N=C/c1cccs1)Nc1ccccc1,GI50,[6],16.7 µM
same,GI50 at 48 h,[7],> 100 µM
same,GI50,[8],74.7 µM
same,GI50,[9],> 100 µM
same,GI50,[10],94.6 µM
same,GI50,[11],> 100 µM
same,GI50,[12],50.4 µM
same,GI50,[13],> 100 µM
same,GI50,[14],> 100 µM
same,GI50,[15],> 100 µM
C=CCNC(=S)N/N=C/c1cccs1,GI50,[6],6 µM
same,GI50 at 48 h,[7],> 100 µM
same,GI50,[8],> 100 µM
same,GI50,[9],> 100 µM
same,GI50,[10],> 100 µM
same,GI50,[11],> 100 µM
same,GI50,[12],21.2 µM
same,GI50,[13],> 100 µM
same,GI50,[14],> 100 µM
same,GI50,[15],> 100 µM
